≈ marks a conversion by molar mass, not a printed value.
What was measured:
M. tuberculosis [1] = settings: previous study; cited from earlier work
Interconversion = assay type: physicochemical; settings: for Relative stability among diastereomers/epimers: hemiaminal equilibrium
[2] = target: Mycobacterial ClpC1-NTD (caseinolytic protein C1 N-terminal domain) (Mycobacterium tuberculosis, UniProt P9WPC9); assay: Binding affinity to ClpC1-NTD by surface plasmon resonance; settings: SPR, KD = kd/ka, 1:1 Langmuir model
Chain of Mycobacterial ClpC1-NTD (caseinolytic protein C1 N-terminal domain) (P9WPC9 2-144): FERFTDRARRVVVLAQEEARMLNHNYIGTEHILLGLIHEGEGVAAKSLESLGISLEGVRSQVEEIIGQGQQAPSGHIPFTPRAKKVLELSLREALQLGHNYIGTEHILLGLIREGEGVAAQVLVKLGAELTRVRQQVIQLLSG
How it was run: (§1)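 Association (ka) and dissociation (kd) rate constants came from a global fit of double-referenced SPR data to a 1:1 Langmuir model, and KD was calculated as kd/ka. The same procedure was used for the mycobacterial ClpC1 N-terminal domain and for the full-length protein.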

[3] = target: Mycobacterial ClpC1 FL (full-length protein) (Mycobacterium tuberculosis, UniProt P9WPC9); assay: Binding affinity to full-length ClpC1 by surface plasmon resonance; settings: SPR, KD = kd/ka, 1:1 Langmuir model
Chain of Mycobacterial ClpC1 FL (full-length protein) (P9WPC9 whole entry): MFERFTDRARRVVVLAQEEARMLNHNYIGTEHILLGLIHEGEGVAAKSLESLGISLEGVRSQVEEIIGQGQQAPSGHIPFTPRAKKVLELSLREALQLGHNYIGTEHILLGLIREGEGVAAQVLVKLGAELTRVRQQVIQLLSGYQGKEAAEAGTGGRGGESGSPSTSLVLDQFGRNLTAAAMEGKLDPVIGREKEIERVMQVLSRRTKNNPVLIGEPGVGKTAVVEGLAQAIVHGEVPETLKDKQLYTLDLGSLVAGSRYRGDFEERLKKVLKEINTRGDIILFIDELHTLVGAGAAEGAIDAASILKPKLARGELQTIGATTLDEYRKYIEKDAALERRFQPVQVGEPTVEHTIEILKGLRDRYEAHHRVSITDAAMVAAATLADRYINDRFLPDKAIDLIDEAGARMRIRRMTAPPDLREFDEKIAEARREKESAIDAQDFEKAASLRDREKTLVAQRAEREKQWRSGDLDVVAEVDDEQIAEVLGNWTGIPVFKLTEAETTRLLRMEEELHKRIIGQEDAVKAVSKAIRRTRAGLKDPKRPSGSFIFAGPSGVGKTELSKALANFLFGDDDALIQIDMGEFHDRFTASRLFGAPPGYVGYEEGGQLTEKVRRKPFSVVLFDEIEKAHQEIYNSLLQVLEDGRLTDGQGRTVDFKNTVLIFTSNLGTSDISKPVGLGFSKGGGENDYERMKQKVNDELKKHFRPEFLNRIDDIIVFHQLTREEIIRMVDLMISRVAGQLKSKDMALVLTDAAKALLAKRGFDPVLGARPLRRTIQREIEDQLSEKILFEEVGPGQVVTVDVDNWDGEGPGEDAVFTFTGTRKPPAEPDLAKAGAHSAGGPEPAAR
How it was run: as §1

M. tuberculosis [4] = assay: MIC against M. tuberculosis, microplate Alamar Blue assay; assay type: cell-based; settings: Mycobacterium tuberculosis, read-out: MIC value (anti-Mtb)

Row | SMILES | Relative stability among diastereomers/epimers (Interconversion) | Kd [2] | Kd [3] | further results
1 | C/C=C/C[C@@H]1NC(=O)[C@H](CC(C)C)N2C(=O)[C@H](C[C@H](C)[C@H]2O)N(C)C(=O)[C@H](C)NC(=O)[C@H](Cc2ccc(O)c([N+](=O)[O-])c2)NC(=O)[C@H](CC(C)C)N(C)C(=O)[C@H](Cc2cn(C(C)(C)[C@H]3CO3)c3ccccc23)NC1=O [rufomycin 4] |  |  |  | MIC value (anti-Mtb) (M. tuberculosis [1]): ~ 0.020 μM
2 | C/C=C/C[C@@H]1NC(=O)[C@H](CC(C)C)N2C(=O)[C@H](C[C@@H](C)[C@H]2O)N(C)C(=O)[C@H](C)NC(=O)[C@H](Cc2ccc(O)c([N+](=O)[O-])c2)NC(=O)[C@H](CC(C)C)N(C)C(=O)[C@H](Cc2cn(C(C)(C)[C@H]3CO3)c3ccccc23)NC1=O [rufomycin 6] | more stable epimer |  |  | Conversion to rufomycin 7 (Interconversion; slow conversion under aqueous conditions): ~ 5%
3 | C/C=C/C[C@@H]1NC(=O)[C@H](CC(C)C)N2C(=O)[C@H](C[C@@H](C)[C@@H]2O)N(C)C(=O)[C@H](C)NC(=O)[C@H](Cc2ccc(O)c([N+](=O)[O-])c2)NC(=O)[C@H](CC(C)C)N(C)C(=O)[C@H](Cc2cn(C(C)(C)[C@H]3CO3)c3ccccc23)NC1=O [rufomycin 7] | most unstable diastereomer |  |  | Epimerization to rufomycin 6 (Interconversion; quickly, during concentration): ~ 50%
4 | CC=CCC1NC(=O)C(CC(C)C)N2C(=O)C(CC(C)C2OCCCC)N(C)C(=O)C(C)NC(=O)C(Cc2ccc(O)c([N+](=O)[O-])c2)NC(=O)C(CC(C)C)N(C)C(=O)C(Cc2cn(C(C)(C)C(O)CCl)c3ccccc23)NC1=O (stereo not drawn) [rufomycinSS 1] |  | 602 nM | 724 nM | 
5 | CC=CCC1NC(=O)C(CC(C)C)N2C(=O)C(CC(C)C2OCCCC)N(C)C(=O)C(C)NC(=O)C(Cc2ccc(O)c([N+](=O)[O-])c2)NC(=O)C(CC(C)C)N(C)C(=O)C(Cc2cn(C(C)(C)C(O)CCl)c3ccccc23)NC1=O (stereo not drawn) [rufomycinSS 2] |  | 27 nM | 29 nM | 
6 | C/C=C/C[C@@H]1NC(=O)[C@H](CC(C)C)N2C(=O)[C@H](C[C@@H](C)[C@H]2OCCCC)N(C)C(=O)[C@H](C)NC(=O)[C@H](Cc2ccc(O)c([N+](=O)[O-])c2)NC(=O)[C@H](CC(C)C)N(C)C(=O)[C@H](Cc2cn(C(C)(C)C(O)CCl)c3ccccc23)NC1=O (stereo partly drawn) [rufomycinSS 3] |  | 211 nM | 171 nM | MIC (M. tuberculosis [4]): 4.3 µM (≈ 4.88 µg/mL)

— article PMC8865217 (Journal of natural products, 2021)
